According to article PMC12502093 (RSC Advances, 2025):
≈ marks a conversion by molar mass, not a printed value.

Assays:
[1] = test system: BCL2; assay: qRT-PCR gene expression in MCF7 cells: BCL2; type: cell-based, human; details: compound at IC50, 48 h, relative to β-Actin, vs control
Summary of the method: (§1)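 MCF7 cells (3 × 10^4 per well) were treated 48 h with test compound. Total RNA was column-extracted and reverse-transcribed to first-strand cDNA. SYBR Green qPCR ran 95 °C 10 min, then 40 cycles of 95 °C 15 s, 60 °C 30 s, 72 °C 30 s. Expression was normalised to β-Actin by 2−ΔΔCT relative to untreated control. Data are mean ± SEM; Student's t-test, P < 0.05.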

[2] = test system: JAK2; assay: qRT-PCR gene expression in MCF7 cells: JAK2; type: cell-based, human; details: compound at IC50, 48 h, relative to β-Actin, vs control
Summary of the method: as §1

[3] = test system: S. aureus ATCC 25923; assay: Agar well diffusion test; type: cell-based; details: AWDT; for Zone of inhibition, inhibition scale: S. aureus ATCC 25923; for Zone of inhibition: S. aureus ATCC 25923, average of triplicate
Summary of the method: (§2)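 Agar well diffusion. Test compounds were placed in wells on agar inoculated with the reference strain or isolate. After incubation, inhibition zone diameters were measured in mm with a caliper. Runs were in triplicate and the zone averaged. Scale: 0 = no inhibition; 0–6 mm (−); 7–11 mm (+); 12–14 mm (++); 15–17 mm (+++).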

[4] = test system: MCF7 cells; assay: Neutral red uptake cytotoxicity assay, MCF7; type: cell-based, human; details: for IC50: Homo sapiens, MCF7, 48 h, read-out: IC50 (μM) MCF7; for (SI) MCF7, selectivity index: SI = IC50 MDCK cell/IC50 MCF7 cell
Summary of the method: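 Neutral red uptake. Log-phase cells were grown in DMEM with 10% FBS at 37 °C, 5% CO2, at 10^4 cells/well. They were exposed 48 h to 12.5, 25, 50 and 100 μM test compound (DMSO final <0.2%), then given neutral red medium for 2 h and washed with DPBS. Dye was extracted with 1% acetic acid/50% ethanol and read at 450/630 nm. IC50 came from log concentration versus intensity, three runs averaged. SI = MDCK IC50 / MCF7 IC50.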

[5] = test system: IL6; assay: qRT-PCR gene expression in MCF7 cells: IL6; type: cell-based, human; details: compound at IC50, 48 h, relative to β-Actin, vs control
Summary of the method: as §1

[6] = test system: STAT3; assay: qRT-PCR gene expression in MCF7 cells: STAT3; type: cell-based, human; details: compound at IC50, 48 h, relative to β-Actin, vs control
Summary of the method: as §1

[7] = test system: c-MYC; assay: qRT-PCR gene expression in MCF7 cells: c-MYC; type: cell-based, human; details: compound at IC50, 48 h, relative to β-Actin, vs control
Summary of the method: as §1

[8] = target: STAT3 (Homo sapiens, UniProt P40763); assay: STAT3 tyrosine phosphorylation inhibition; type: biochemical; details: for IC50: STAT3 phosphorylation IC50 (μM) (mean ± SD), ELISA, eight dilutions 100-0.03 μM; for Potency as STAT3 inhibitor relative to lead compound I: higher potency than compound I
Chain of STAT3 (Homo sapiens, UniProt P40763) (P40763 whole entry, the tested form may be a part): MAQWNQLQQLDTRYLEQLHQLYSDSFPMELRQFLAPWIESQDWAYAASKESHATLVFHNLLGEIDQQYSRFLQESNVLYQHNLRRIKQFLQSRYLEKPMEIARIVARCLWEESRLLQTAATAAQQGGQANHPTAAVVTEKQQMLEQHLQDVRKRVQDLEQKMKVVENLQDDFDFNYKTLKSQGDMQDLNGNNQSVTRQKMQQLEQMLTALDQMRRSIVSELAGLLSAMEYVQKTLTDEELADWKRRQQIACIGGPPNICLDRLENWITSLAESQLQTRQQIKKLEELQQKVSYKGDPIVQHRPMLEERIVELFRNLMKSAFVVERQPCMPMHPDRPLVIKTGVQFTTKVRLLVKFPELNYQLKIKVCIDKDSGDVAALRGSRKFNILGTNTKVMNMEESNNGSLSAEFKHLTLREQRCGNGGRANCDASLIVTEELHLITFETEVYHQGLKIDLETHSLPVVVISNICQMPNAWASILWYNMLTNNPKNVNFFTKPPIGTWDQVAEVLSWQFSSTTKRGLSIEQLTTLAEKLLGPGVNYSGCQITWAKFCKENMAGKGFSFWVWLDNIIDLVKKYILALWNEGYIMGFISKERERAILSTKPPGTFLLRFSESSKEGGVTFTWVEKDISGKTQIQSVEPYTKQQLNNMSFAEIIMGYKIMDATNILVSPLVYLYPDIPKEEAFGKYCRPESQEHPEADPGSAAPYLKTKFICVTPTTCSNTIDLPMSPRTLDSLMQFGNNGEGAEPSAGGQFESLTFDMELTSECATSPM

[9] = test system: A. flavus isolate; assay: Agar well diffusion test; type: cell-based; details: AWDT; for Zone of inhibition: average of triplicate
Summary of the method: as §2

[10] = test system: C. albicans ATCC 10231; assay: Agar well diffusion test; type: cell-based; details: AWDT; for Zone of inhibition, inhibition scale: C. albicans ATCC 10231; for Zone of inhibition: C. albicans ATCC 10231, average of triplicate
[11] = target: T1, E. coli DNA gyrase (Escherichia coli, UniProt P0AES6); assay: E. coli DNA gyrase ATPase assay; type: biochemical
[12] = target: T2, E. coli topoisomerase IV (Escherichia coli, UniProt P20083); assay: E. coli topoisomerase IV ATPase assay; type: biochemical
T2 sequence (P20083 whole entry): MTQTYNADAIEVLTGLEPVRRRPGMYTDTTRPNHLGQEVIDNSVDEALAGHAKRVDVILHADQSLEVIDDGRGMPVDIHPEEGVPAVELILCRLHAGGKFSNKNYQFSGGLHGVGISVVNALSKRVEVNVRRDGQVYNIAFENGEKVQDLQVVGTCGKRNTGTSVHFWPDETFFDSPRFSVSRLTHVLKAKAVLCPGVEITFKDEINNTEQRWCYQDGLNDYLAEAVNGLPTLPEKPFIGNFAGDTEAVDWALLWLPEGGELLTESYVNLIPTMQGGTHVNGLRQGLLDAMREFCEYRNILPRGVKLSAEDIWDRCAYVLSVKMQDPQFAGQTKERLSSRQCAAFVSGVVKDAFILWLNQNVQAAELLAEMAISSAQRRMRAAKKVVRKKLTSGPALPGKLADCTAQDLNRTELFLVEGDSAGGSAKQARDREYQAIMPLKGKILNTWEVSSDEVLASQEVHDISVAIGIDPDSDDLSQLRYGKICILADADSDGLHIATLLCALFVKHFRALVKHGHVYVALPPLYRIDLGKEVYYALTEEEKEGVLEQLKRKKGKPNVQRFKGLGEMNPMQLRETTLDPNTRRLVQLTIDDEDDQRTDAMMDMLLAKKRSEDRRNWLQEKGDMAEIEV
T2 sequence (P0AFI2 whole entry partner): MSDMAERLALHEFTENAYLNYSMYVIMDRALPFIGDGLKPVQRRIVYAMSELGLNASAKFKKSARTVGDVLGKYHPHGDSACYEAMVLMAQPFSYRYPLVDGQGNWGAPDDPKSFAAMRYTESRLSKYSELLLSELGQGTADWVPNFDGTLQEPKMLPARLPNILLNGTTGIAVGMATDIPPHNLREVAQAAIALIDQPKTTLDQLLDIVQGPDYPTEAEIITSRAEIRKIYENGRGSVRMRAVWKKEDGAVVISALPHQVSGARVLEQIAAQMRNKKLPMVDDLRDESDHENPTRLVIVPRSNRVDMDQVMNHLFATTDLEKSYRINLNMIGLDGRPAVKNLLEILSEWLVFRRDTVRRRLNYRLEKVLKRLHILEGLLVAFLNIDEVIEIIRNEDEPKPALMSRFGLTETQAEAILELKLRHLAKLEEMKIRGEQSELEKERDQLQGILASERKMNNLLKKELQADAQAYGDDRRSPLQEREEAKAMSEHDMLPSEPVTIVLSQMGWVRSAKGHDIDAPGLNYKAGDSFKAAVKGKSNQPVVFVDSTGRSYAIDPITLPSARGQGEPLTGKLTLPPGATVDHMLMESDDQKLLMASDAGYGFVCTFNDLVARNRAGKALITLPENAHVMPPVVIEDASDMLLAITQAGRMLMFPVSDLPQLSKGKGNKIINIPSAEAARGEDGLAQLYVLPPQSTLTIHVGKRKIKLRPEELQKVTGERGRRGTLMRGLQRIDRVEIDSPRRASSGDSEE

[13] = test system: Cyclin D1; assay: qRT-PCR gene expression in MCF7 cells: Cyclin D1; type: cell-based, human; details: compound at IC50, 48 h, relative to β-Actin, vs control
Summary of the method: as §1

[14] = target: T2, E. coli topoisomerase IV; assay: E. coli topoisomerase IV cleavage assay; type: biochemical
[15] = test system: E. coli O157 ATCC 700728; assay: Agar well diffusion test; type: cell-based; details: AWDT; for Zone of inhibition: E. coli O157 ATCC 700728, average of triplicate
Summary of the method: as §2

[16] = test system: BAX; assay: qRT-PCR gene expression in MCF7 cells: BAX; type: cell-based, human; details: compound at IC50, 48 h, relative to β-Actin, vs control
Summary of the method: as §1

[17] = test system: E. coli O157 ATCC 700728; assay: Minimum inhibitory concentration, E. coli; type: cell-based; details: Escherichia coli, ATCC700728, read-out: MIC (mg mL^−1)
Summary of the method: (§3)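 MIC was determined by a previously reported method for compounds selected from the well-diffusion screen and is expressed in mg mL−1. […] For C. albicans, 100 μL of negative cells went onto potato dextrose agar at 25 °C/72 h.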

[18] = test system: C. albicans ATCC 10231; assay: Minimum inhibitory concentration, C. albicans; type: cell-based; details: Candida albicans, ATCC10231, read-out: MIC (mg mL^−1)
Summary of the method: as §3

[19] = target: T1, E. coli DNA gyrase; assay: E. coli DNA gyrase supercoiling assay; type: biochemical
Summary of the method: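 Commercial kit assay of E. coli DNA gyrase supercoiling. Relaxed plasmid DNA is the substrate, and relaxed and supercoiled forms are separated by agarose gel electrophoresis. Test compounds were dissolved in DMSO and added at different concentrations to derive IC50.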

[20] = target: T3, S. aureus DNA gyrase (Staphylococcus aureus, UniProt P0A0K8); assay: S. aureus DNA gyrase ATPase assay; type: biochemical
[21] = target: T4, S. aureus topoisomerase IV (Staphylococcus aureus, UniProt P0C1S7); assay: S. aureus topoisomerase IV decatenation assay; type: biochemical
T4 sequence (P0C1S7 whole entry): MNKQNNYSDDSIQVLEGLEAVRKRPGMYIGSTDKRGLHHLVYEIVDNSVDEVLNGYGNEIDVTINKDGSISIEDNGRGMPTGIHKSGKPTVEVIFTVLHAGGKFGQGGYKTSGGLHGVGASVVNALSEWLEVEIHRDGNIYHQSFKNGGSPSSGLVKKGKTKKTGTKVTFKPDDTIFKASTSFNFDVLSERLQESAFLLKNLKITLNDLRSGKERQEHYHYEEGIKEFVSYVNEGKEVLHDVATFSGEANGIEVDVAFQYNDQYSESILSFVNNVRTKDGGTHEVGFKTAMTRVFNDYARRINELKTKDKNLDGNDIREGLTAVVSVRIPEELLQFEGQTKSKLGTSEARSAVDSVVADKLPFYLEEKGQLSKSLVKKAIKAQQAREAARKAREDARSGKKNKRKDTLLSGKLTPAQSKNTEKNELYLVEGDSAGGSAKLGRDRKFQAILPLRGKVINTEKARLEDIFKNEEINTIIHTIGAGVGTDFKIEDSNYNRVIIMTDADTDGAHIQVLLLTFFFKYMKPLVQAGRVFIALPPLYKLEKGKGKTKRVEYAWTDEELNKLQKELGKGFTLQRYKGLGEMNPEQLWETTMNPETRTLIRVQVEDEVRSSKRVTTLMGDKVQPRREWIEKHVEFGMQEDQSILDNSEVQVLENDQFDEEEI
T4 sequence (P0C1U9 whole entry partner): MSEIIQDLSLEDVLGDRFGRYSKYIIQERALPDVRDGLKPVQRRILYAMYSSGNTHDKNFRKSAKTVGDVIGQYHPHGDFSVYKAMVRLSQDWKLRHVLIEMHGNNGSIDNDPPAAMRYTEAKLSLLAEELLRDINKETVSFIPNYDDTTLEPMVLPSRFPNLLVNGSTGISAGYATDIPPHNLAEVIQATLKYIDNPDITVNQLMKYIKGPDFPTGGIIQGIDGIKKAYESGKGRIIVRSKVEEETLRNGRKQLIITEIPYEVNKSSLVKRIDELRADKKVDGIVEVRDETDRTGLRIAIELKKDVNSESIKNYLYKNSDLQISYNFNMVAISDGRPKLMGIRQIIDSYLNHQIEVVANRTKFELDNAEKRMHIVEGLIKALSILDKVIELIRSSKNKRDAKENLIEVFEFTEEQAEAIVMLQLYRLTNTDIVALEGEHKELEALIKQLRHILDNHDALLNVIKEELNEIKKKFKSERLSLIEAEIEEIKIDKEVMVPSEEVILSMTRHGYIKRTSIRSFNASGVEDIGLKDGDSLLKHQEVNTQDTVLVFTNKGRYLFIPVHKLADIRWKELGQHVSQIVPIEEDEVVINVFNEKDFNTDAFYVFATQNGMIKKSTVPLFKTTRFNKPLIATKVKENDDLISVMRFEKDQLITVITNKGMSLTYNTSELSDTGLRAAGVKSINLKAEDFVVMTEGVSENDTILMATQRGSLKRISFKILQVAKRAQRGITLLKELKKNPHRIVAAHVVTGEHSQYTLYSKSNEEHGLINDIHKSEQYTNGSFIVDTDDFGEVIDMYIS

[22] = target: T3, S. aureus DNA gyrase; assay: S. aureus DNA gyrase supercoiling assay; type: biochemical
[23] = target: T4, S. aureus topoisomerase IV; assay: S. aureus topoisomerase IV ATPase assay; type: biochemical

Structure (SMILES)	BCL2 gene expression level [1]	JAK2 gene expression level [2]	Zone of inhibition, inhibition scale [3]	Zone of inhibition [3]	IC50 [4]	(SI) MCF7, selectivity index [4]	IL6 gene expression level [5]	STAT3 gene expression level [6]	c-MYC gene expression level [7]	IC50 [8]	Zone of inhibition, inhibition scale [9]	Zone of inhibition [9]	Zone of inhibition, inhibition scale [10]	Zone of inhibition [10]	Cyclin D1 gene expression level [13]	Zone of inhibition [15]	BAX gene expression level [16]	MIC [18]	other results
CC(=O)c1ccc2cc(S(=O)(=O)Nc3ccccc3)ccc2c1 [Compound 5a, 6-Acetyl-N-phenylnaphthalene-2-sulfonamide]	significantly decreased	significantly decreased	− (0–6 mm (−))	0 mm	42.1 µM	2.15	significantly decreased	significantly decreased	significantly decreased	7.87 ± 0.74 µM	− (0–6 mm (−))	0 mm	++ (12–14 mm (++))	12 mm					
CC(=O)c1ccc2cc(S(=O)(=O)Nc3ccc(F)cc3)ccc2c1 [Compound 5b, 6-Acetyl-N-(4-fluorophenyl)naphthalene-2-sulfonamide]	significant decrease	significant decrease	− (0–6 mm (−))	0 mm	40.1 µM	2.33	significant decrease	significant decrease	significant decrease	3.59 ± 0.7 µM	− (0–6 mm (−))	0 mm	+++ (15–17 mm (+++))	15 mm	significant decrease	15 mm	significant increase	10 mg/mL (≈ 29.1 mM)	IC50 [11]: 3.58 µM; IC50 [12]: 3.49 µM; IC50 [14]: 15.4 µM; Potency relative to norfloxacin, topoisomerase IV cleavage assay ([14]; E. coli, more potent than norfloxacin): 1.5 fold; Potency as STAT3 inhibitor relative to lead compound I [8]: approximately 2 fold; MIC [17]: 10 mg/mL (≈ 29.1 mM); IC50 [19]: 20.6 µM
CC(=O)c1ccc2cc(S(=O)(=O)Nc3ccc(Br)cc3)ccc2c1 [Compound 5e, 6-Acetyl-N-(4-bromophenyl)naphthalene-2-sulfonamide]			+++ (15–17 mm (+++))	16 mm	43.1 µM	2.22	significant reduction	significant reduction	significant reduction	3.01 ± 0.06 µM	+ (7–11 mm (+))	11 mm	+++ (15–17 mm (+++))	15 mm	significant reduction	12 mm	significantly increased	20 mg/mL (≈ 49.5 mM)	IC50 [20]: 3.04 µM; IC50 [21]: 18.9 µM; Zone of inhibition, inhibition scale ([15]; E. coli O157 ATCC 700728): ++ (12–14 mm (++)); IC50 [22]: 21.8 µM; IC50 [23]: 5.96 µM; Activity relative to ciprofloxacin, topoisomerase IV ATPase assay ([23]; S. aureus, less than ciprofloxacin): more than 3 fold; Potency as STAT3 inhibitor relative to lead compound I [8]: approximately 2 fold
CC(=O)c1ccc2cc(S(=O)(=O)Nc3ccccn3)ccc2c1 [Compound 5i, 6-Acetyl-N-(pyridin-2-yl)naphthalene-2-sulfonamide]	significant decrease	significant decrease	− (0–6 mm (−))	0 mm	41.6 µM	2.13	significant decrease	significant decrease	significant decrease	8.58 ± 0.9 µM	− (0–6 mm (−))	0 mm	+ (7–11 mm (+))	14 mm	significant decrease	11 mm	significant increase	40 mg/mL (≈ 123 mM)	
CC(=O)c1ccc2cc(S(=O)(=O)Nc3cccnc3)ccc2c1 [Compound 5j, 6-Acetyl-N-(pyridin-3-yl)naphthalene-2-sulfonamide]			− (0–6 mm (−))	0 mm							+ (7–11 mm (+))	7 mm	+++ (15–17 mm (+++))	16 mm		16 mm		10 mg/mL (≈ 30.6 mM)	MIC [17]: 20 mg/mL (≈ 61.3 mM)
COc1cccc2c1C(=O)c1c(O)c3c(c(O)c1C2=O)C[C@@](O)(C(=O)CO)C[C@@H]3O[C@H]1C[C@H](N)[C@H](O)[C@H](C)O1 [Doxorubicin, reference compound]	significantly decreasing	significantly decreasing			22.8 µM	3.07	significantly decreasing	significantly decreasing	significantly decreasing						significantly decreasing		significantly raised		
CCn1cc(C(=O)O)c(=O)c2cc(F)c(N3CCNCC3)cc21 [Nor, norfloxacin, reference compound]																			IC50 [14]: 25.8 µM; IC50 [19]: 11.1 µM
